Reference: ChEMBL document CHEMBL1799940, “Isolation and synthesis of antiproliferative eupolauridine alkaloids of Ambavia gerrardii from the Madagascar Dry Forest” (J Nat Prod, 2011)

Assays:
[1] = tested on: NCI-H460; assay: Antiproliferative activity against human H460 cells after 96 hrs by Cell Titre-Glo luminescent assay; format: functional, cell-based; details: NCI-H460, 96 h
[2] = tested on: A2780; assay: Antiproliferative activity against human A2780 cells after 2 days by Alamar Blue assay; format: functional, cell-based; details: A2780, 48 h
Outline: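 Drug-sensitive human ovarian cancer cell line; samples delivered in 1 μL of 100% DMSO per well rather than 20 μL of 1:1 DMSO–H2O. Otherwise run by a previously reported protocol.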

IC50 [1]	IC50 [2]	SMILES
0.57 µM	10.3 µM	COc1cccc2c1-c1nccc3ccnc(c13)C2=O
1.77 µM	3.5 µM	[O-][n+]1ccc2ccnc3c2c1-c1ccccc1-3
> 100 µM	50.3 µM	COc1ccc2c(c1)-c1nccc3cc[n+]([O-])c-2c13
> 10 µM	11.1 µM	COc1ccc2c(c1)-c1nccc3ccnc-2c13
> 10 µM	12.7 µM	Oc1ccc2c(c1)-c1nccc3ccnc-2c13
0.58 µM	0.6 µM	O=C1c2ccccc2-c2nccc3ccnc1c23 [SAMPANGINE]
> 10 µM	54.3 µM	COc1ccc2c(c1)-c1c3c-2nccc3cc[n+]1[O-]

SMILES	IC50 [1]	IC50 [2]
c1ccc2c(c1)-c1nccc3ccnc-2c13 [EUPOLAURIDINE]	> 100 µM	35.7 µM
